# Source: ChEMBL document CHEMBL3734657, “Discovery of Novel Multifunctional Ligands with μ/δ Opioid Agonist/Neurokinin-1 (NK1) Antagonist Activities for the Treatment of Pain” (J Med Chem, 2015)
# Activity calls are given as the source filed them. The rule behind the calls is not given here.
# Tests used:
# Substance-P receptor = Substance-P receptor (Rattus norvegicus, UniProt P14600); experiment: Displacement of [3H]SP from rat neurokinin-1 receptor expressed in CHO cells incubated for 20 mins by liquid scintillation counting; format: cell-based
# Method in brief: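 CHO membranes with human or rat NK1: six compound concentrations in duplicate with 20 μg membrane and 0.5 nM [3H]SP in 50 mM Tris pH 7.4, 5 mM MgCl2 plus peptidase inhibitors; 25 °C, 20 min. Nonspecific binding with 10 μM SP. GF/B filtration (PEI-soaked), scintillation counting.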
# [1] = biological target: T1, Delta-type opioid receptor (Homo sapiens, UniProt P41143); experiment: Binding affinity to delta opioid receptor (unknown origin)
# Mu-type opioid receptor [2] = biological target: T2, Mu-type opioid receptor (Homo sapiens, UniProt P35372); experiment: Binding affinity to mu opioid receptor (unknown origin)
# [3] = Metabolic stability in rat plasma assessed as compound remaining at 50 ug/ml […] by RP-HPLC assay; format: ADME, cell-free; settings: read-out: Stability
# [4] = biological target: T1, Delta-type opioid receptor; experiment: Agonist activity at delta receptor (unknown origin) expressed in HEK293 cells assessed as inhibition of forskolin-induced cAMP accumulation by bioluminescent assay; format: functional, cell-based
# [5] = Half-life in rat plasma at 50 ug/ml by RP-HPLC assay; format: ADME, cell-free
# Method in brief: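 50 mg/mL DMSO stock diluted 1000-fold into rat plasma (final 50 μg/mL), 37 °C. Aliquots at 0.5–8 h quenched with acetonitrile, centrifuged; parent remaining by RP-HPLC C18. Two independent runs, each in duplicate; half-life from mean of the two.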
# Mu-type opioid receptor [6] = biological target: T2, Mu-type opioid receptor; experiment: Agonist activity at mu opioid receptor (unknown origin) expressed in HEK293 cells assessed as inhibition of forskolin-induced cAMP accumulation by bioluminescent assay; format: functional, cell-based
# [7] = biological target: Delta-type opioid receptor (Mus musculus, UniProt P32300); experiment: Agonist activity at delta opioid receptor in ICR mouse isolated vas deferens assessed as inhibition of electrically-stimulated muscle contraction; format: tissue-based
# [8] = Selectivity ratio of IC50 for mu opioid receptor in Hartley guniea pig isolated ileum to IC50 for delta opioid receptor in ICR mouse isolated vas deferens; format: tissue-based
# [9] = biological target: Substance-P receptor (Cavia porcellus) (UniProt P30547); experiment: Agonist activity at neurokinin-1 receptor in Hartley guniea pig isolated ileum/Longitudinal Muscle with Myenteric Plexus assessed as inhibition of electrically-stimulated muscle contraction at 100 nM; format: tissue-based
# [10] = biological target: Substance-P receptor (Cavia porcellus) (UniProt P30547); experiment: Agonist activity at neurokinin-1 receptor in Hartley guniea pig isolated ileum/Longitudinal Muscle with Myenteric Plexus assessed as inhibition of electrically-stimulated muscle contraction at 300 nM; format: tissue-based
# [11] = biological target: Substance-P receptor (Cavia porcellus) (UniProt P30547); experiment: Agonist activity at neurokinin-1 receptor in Hartley guniea pig isolated ileum assessed as inhibition of electrically-stimulated muscle contraction at 1 uM; format: tissue-based; parameters: scale not given: the % may be the effect or the level left
# [12] = biological target: Substance-P receptor (Cavia porcellus) (UniProt P30547); experiment: Agonist activity at neurokinin-1 receptor in Hartley guniea pig isolated ileum/Longitudinal Muscle with Myenteric Plexus assessed as inhibition of electrically-stimulated muscle contraction at 30 nM; format: tissue-based
# Homo sapiens [13] = organism: Homo sapiens; experiment: Selectivity ratio of Ki for mu opioid receptor (unknown origin) to Ki for delta opioid receptor (unknown origin)
# Homo sapiens [14] = organism: Homo sapiens; experiment: Selectivity ratio of IC50 for mu opioid receptor (unknown origin) to IC50 for delta opioid receptor (unknown origin)
# [15] = biological target: Substance-P receptor (Homo sapiens) (UniProt P25103); experiment: Antagonist activity at neurokinin-1 receptor (unknown origin) expressed in CHO cells assessed as inhibition of substance-P induced calcium flux by bioluminescent assay; format: functional, cell-based
# [16] = biological target: Substance-P receptor (Cavia porcellus) (UniProt P30547); experiment: Antagonist activity at neurokinin-1 receptor in Hartley guniea pig isolated ileum/Longitudinal Muscle with Myenteric Plexus assessed as inhibition of electrically-stimulated muscle contraction; format: tissue-based
# Rattus norvegicus = organism: Rattus norvegicus; experiment: Neurotoxicity in Sprague-Dawley rat assessed as motor impairment at 10 ug/5 ul, it by rotarod test; format: toxicity, organism-based; settings: in vivo, icv_or_intrathecal
# Method in brief: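 Intrathecal catheterized Sprague–Dawley rats given 10 μg in 5 μL; motor function assessed by rotarod.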
# Mu-type opioid receptor [17] = biological target: Mu-type opioid receptor (Cavia porcellus, UniProt P97266); experiment: Agonist activity at mu opioid receptor in Hartley guniea pig isolated ileum assessed as inhibition of electrically-stimulated muscle contraction; format: tissue-based
# Chain of Mu-type opioid receptor (Cavia porcellus, UniProt P97266) (P97266 whole entry): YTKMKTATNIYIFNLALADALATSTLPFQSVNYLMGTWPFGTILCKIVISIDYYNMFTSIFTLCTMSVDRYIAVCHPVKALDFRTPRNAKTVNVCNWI
# T2 sequence (P35372 whole entry): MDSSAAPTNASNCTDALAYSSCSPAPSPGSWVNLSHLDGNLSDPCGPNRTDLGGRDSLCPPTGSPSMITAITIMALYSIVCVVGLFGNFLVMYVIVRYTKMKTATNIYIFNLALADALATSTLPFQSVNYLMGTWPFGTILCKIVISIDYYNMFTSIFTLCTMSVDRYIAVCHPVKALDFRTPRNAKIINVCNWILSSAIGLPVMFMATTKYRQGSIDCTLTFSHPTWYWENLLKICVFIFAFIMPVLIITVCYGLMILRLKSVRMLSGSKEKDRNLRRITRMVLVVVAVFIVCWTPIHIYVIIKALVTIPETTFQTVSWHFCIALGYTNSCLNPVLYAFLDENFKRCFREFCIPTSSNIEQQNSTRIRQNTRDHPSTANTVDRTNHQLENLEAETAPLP
# Chain of Substance-P receptor (Cavia porcellus) (P30547 whole entry): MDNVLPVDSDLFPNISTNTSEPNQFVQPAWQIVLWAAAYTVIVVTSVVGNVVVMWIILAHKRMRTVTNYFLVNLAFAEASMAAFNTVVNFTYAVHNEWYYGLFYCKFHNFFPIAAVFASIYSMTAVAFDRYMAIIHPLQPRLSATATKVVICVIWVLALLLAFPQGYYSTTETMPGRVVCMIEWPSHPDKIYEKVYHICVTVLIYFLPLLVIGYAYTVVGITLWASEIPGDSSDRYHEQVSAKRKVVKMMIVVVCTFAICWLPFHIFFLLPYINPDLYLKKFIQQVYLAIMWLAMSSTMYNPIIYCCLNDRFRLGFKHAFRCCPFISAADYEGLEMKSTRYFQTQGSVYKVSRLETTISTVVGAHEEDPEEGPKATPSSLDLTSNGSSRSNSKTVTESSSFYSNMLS
# T1 sequence (P41143 whole entry): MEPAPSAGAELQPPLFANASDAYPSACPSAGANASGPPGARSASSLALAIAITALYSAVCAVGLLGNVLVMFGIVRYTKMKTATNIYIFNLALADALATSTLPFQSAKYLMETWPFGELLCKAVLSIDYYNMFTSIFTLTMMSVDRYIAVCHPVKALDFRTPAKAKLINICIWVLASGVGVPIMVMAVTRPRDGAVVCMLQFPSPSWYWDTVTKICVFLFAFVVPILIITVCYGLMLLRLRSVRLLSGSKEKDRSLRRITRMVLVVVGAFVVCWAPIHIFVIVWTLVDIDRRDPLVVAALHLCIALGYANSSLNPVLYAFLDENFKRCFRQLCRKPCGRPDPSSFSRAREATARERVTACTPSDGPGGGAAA
# Chain of Substance-P receptor (P14600 whole entry): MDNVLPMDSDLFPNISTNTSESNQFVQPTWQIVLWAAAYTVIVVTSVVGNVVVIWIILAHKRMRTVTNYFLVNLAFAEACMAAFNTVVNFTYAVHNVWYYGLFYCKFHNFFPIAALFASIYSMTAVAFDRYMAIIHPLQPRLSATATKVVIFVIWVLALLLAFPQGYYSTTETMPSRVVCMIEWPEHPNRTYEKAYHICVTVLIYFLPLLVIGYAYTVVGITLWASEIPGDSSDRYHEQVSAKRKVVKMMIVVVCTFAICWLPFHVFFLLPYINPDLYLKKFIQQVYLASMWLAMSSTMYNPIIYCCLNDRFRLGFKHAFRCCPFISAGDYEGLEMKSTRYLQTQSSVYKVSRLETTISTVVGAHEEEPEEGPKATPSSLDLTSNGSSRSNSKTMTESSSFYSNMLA
# Chain of Substance-P receptor (Homo sapiens) (P25103 whole entry): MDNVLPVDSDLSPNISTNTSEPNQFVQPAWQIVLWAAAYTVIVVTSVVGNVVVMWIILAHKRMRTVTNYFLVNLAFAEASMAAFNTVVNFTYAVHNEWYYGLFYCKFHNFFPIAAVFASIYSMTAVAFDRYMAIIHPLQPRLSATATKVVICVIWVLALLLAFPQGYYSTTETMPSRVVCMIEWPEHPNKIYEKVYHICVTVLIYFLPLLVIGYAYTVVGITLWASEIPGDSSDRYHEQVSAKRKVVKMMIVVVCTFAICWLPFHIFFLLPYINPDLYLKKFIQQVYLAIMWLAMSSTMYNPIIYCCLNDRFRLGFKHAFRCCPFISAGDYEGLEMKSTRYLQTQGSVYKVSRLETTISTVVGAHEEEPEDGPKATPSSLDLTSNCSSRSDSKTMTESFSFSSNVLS
# Chain of Delta-type opioid receptor (Mus musculus, UniProt P32300) (P32300 whole entry): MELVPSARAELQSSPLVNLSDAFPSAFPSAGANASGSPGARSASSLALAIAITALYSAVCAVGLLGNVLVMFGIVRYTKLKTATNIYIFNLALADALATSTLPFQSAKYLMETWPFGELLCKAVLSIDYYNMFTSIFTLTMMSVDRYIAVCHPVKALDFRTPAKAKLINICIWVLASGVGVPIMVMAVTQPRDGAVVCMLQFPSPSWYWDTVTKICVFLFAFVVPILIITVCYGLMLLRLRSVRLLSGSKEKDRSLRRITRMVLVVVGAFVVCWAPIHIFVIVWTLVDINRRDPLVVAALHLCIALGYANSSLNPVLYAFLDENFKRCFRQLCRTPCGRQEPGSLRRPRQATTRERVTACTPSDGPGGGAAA
structure (smiles),measurement,setting,value
CC(C)C[C@H](NC(=O)[C@@H]1CCCN1C(=O)[C@H](Cc1ccc(F)cc1)NC(=O)CNC(=O)[C@@H](C)NC(=O)[C@@H](N)Cc1ccc(O)cc1)C(=O)N[C@@H](Cc1c[nH]c2ccccc12)C(=O)NCc1cc(C(F)(F)F)cc(C(F)(F)F)c1,Ki,Substance-P receptor,34 nM
same,IC50,[1],15.5 nM
same,Ki,[1],7 nM
same,IC50,Mu-type opioid receptor [2],8.32 nM
same,remaining at 50 ug/ml,[3],100%
Cc1cc(O)cc(C)c1C[C@H](N)C(=O)N[C@H](C)C(=O)NCC(=O)N[C@@H](Cc1ccc(F)cc1)C(=O)N1CCC[C@H]1C(=O)N[C@@H](CC(C)C)C(=O)N[C@@H](Cc1c[nH]c2ccccc12)C(=O)NCc1cc(C(F)(F)F)cc(C(F)(F)F)c1,IC50,[1],66.1 nM
same,IC50,[4],21 nM
same,half-life at 50 ug/ml,[5],> 12 h
same,IC50,Mu-type opioid receptor [6],59 nM
same,IC50,Mu-type opioid receptor [2],1.91 nM
same,IC50,[7],2 nM
same,remaining at 50 ug/ml,[3],100%
Cc1cc(O)cc(C)c1C[C@H](N)C(=O)N[C@H](C)C(=O)NCC(=O)N[C@@H](Cc1ccc(Cl)cc1)C(=O)N1CCC[C@H]1C(=O)N[C@@H](CC(C)C)C(=O)N[C@@H](Cc1c[nH]c2ccccc12)C(=O)NCc1cc(C(F)(F)F)cc(C(F)(F)F)c1,IC50,Mu-type opioid receptor [2],4.68 nM
Cc1cc(O)cc(C)c1C[C@H](N)C(=O)N[C@H](C)C(=O)NCC(=O)N[C@@H](Cc1ccc(Br)cc1)C(=O)N1CCC[C@H]1C(=O)N[C@@H](CC(C)C)C(=O)N[C@@H](Cc1c[nH]c2ccccc12)C(=O)NCc1cc(C(F)(F)F)cc(C(F)(F)F)c1,IC50,Mu-type opioid receptor [2],11 nM
Cc1cc(O)cc(C)c1C[C@H](N)C(=O)N[C@H](C)C(=O)NCC(=O)N[C@@H](Cc1ccc(I)cc1)C(=O)N1CCC[C@H]1C(=O)N[C@@H](CC(C)C)C(=O)N[C@@H](Cc1c[nH]c2ccccc12)C(=O)NCc1cc(C(F)(F)F)cc(C(F)(F)F)c1,IC50,Mu-type opioid receptor [2],13.2 nM
CC(C)C[C@H](NC(=O)[C@@H]1CCCN1C(=O)[C@H](Cc1ccccc1)N(C)C(=O)CNC(=O)[C@H](C)NC(=O)[C@@H](N)Cc1ccc(O)cc1)C(=O)N[C@@H](Cc1c[nH]c2ccccc12)C(=O)NCc1cc(C(F)(F)F)cc(C(F)(F)F)c1,Ratio IC50,[8],2
same,Activity,[9],inactive
Cc1cc(O)cc(C)c1C[C@H](N)C(=O)N[C@@H](C)C(=O)NCC(=O)N[C@@H](Cc1ccc(I)cc1)C(=O)N1CCC[C@H]1C(=O)N[C@@H](CC(C)C)C(=O)N[C@@H](Cc1c[nH]c2ccccc12)C(=O)NCc1cc(C(F)(F)F)cc(C(F)(F)F)c1,Activity,[10],inactive
same,Activity,[11],41%
Cc1cc(O)cc(C)c1C[C@H](N)C(=O)N[C@H](C)C(=O)NCC(=O)N(C)[C@@H](Cc1ccc(F)cc1)C(=O)N1CCC[C@H]1C(=O)N[C@@H](CC(C)C)C(=O)N[C@@H](Cc1c[nH]c2ccccc12)C(=O)NCc1cc(C(F)(F)F)cc(C(F)(F)F)c1,IC50,Mu-type opioid receptor [2],2.82 nM
Cc1cc(O)cc(C)c1C[C@H](N)C(=O)N[C@@H](C)C(=O)NCC(=O)N(C)[C@@H](Cc1ccccc1)C(=O)N1CCC[C@H]1C(=O)N[C@@H](CC(C)C)C(=O)N[C@@H](Cc1c[nH]c2ccccc12)C(=O)NCc1cc(C(F)(F)F)cc(C(F)(F)F)c1,Activity,[12],inactive
Cc1cc(O)cc(C)c1C[C@H](N)C(=O)N[C@@H](C)C(=O)NCC(=O)N[C@@H](Cc1ccccc1)C(=O)N1CCC[C@H]1C(=O)N[C@@H](CC(C)C)C(=O)N[C@@H](Cc1c[nH]c2ccccc12)C(=O)NCc1cc(C(F)(F)F)cc(C(F)(F)F)c1,Ratio Ki,Homo sapiens [13],3
same,Ratio IC50,Homo sapiens [14],6
same,Ratio IC50,[8],26
same,Ke,[15],11 nM
same,Activity,[9],inactive
same,Ke,[16],25 nM
CC(C)C[C@H](NC(=O)[C@@H]1CCCN1C(=O)[C@H](Cc1ccc(F)cc1)NC(=O)CNC(=O)[C@H](C)NC(=O)[C@@H](N)Cc1ccc(O)cc1)C(=O)N[C@@H](Cc1c[nH]c2ccccc12)C(=O)NCc1cc(C(F)(F)F)cc(C(F)(F)F)c1,Activity,[12],inactive
CC(C)C[C@H](NC(=O)[C@@H]1CCCN1C(=O)[C@H](Cc1ccccc1)NC(=O)CNC(=O)[C@@H](C)NC(=O)[C@@H](N)Cc1ccc(O)cc1)C(=O)N[C@@H](Cc1c[nH]c2ccccc12)C(=O)NCc1cc(C(F)(F)F)cc(C(F)(F)F)c1,IC50,Mu-type opioid receptor [2],20 nM
same,Ki,Mu-type opioid receptor [2],9.5 nM
Cc1cc(O)cc(C)c1C[C@H](N)C(=O)N[C@@H](C)C(=O)NCC(=O)N[C@@H](Cc1ccc(F)cc1)C(=O)N1CCC[C@H]1C(=O)N[C@@H](CC(C)C)C(=O)N[C@@H](Cc1c[nH]c2ccccc12)C(=O)NCc1cc(C(F)(F)F)cc(C(F)(F)F)c1,Ratio Ki,Homo sapiens [13],1
same,Activity,[12],inactive
Cc1cc(O)cc(C)c1C[C@H](N)C(=O)N[C@@H](C)C(=O)NCC(=O)N(C)[C@@H](Cc1ccc(F)cc1)C(=O)N1CCC[C@H]1C(=O)N[C@@H](CC(C)C)C(=O)N[C@@H](Cc1c[nH]c2ccccc12)C(=O)NCc1cc(C(F)(F)F)cc(C(F)(F)F)c1,Activity,[12],inactive
Cc1cc(O)cc(C)c1C[C@H](N)C(=O)N[C@@H](C)C(=O)NCC(=O)N[C@@H](Cc1ccc(Br)cc1)C(=O)N1CCC[C@H]1C(=O)N[C@@H](CC(C)C)C(=O)N[C@@H](Cc1c[nH]c2ccccc12)C(=O)NCc1cc(C(F)(F)F)cc(C(F)(F)F)c1,Activity,[9],inactive
Cc1cc(O)cc(C)c1C[C@H](N)C(=O)N[C@@H](C)C(=O)NCC(=O)N[C@@H](Cc1ccc(Cl)cc1)C(=O)N1CCC[C@H]1C(=O)N[C@@H](CC(C)C)C(=O)N[C@@H](Cc1c[nH]c2ccccc12)C(=O)NCc1cc(C(F)(F)F)cc(C(F)(F)F)c1,Ratio Ki,Homo sapiens [13],1
same,Activity,[10],inactive
same,Ratio IC50,[8],7
Cc1cc(O)cc(C)c1C[C@H](N)C(=O)N[C@H](C)C(=O)NCC(=O)N(C)[C@@H](Cc1ccccc1)C(=O)N1CCC[C@H]1C(=O)N[C@@H](CC(C)C)C(=O)N[C@@H](Cc1c[nH]c2ccccc12)C(=O)NCc1cc(C(F)(F)F)cc(C(F)(F)F)c1,IC50,[4],30 nM
same,IC50,Mu-type opioid receptor [6],39 nM
same,Activity,Rattus norvegicus,Toxic
same,IC50,Mu-type opioid receptor [2],1.66 nM
same,remaining at 50 ug/ml,[3],100%
Cc1cc(O)cc(C)c1C[C@H](N)C(=O)N[C@H](C)C(=O)NCC(=O)N[C@@H](Cc1ccccc1)C(=O)N1CCC[C@H]1C(=O)N[C@@H](CC(C)C)C(=O)N[C@@H](Cc1c[nH]c2ccccc12)C(=O)NCc1cc(C(F)(F)F)cc(C(F)(F)F)c1,Ki,Substance-P receptor; cho,27 nM
same,IC50,[4]; hek293,7.2 nM
same,IC50,Mu-type opioid receptor [6]; hek293,46 nM
same,IC50,Mu-type opioid receptor [2],2.34 nM
same,Ki,Mu-type opioid receptor [2],3 nM
same,IC50,Mu-type opioid receptor [17],81 nM
CC(C)C[C@H](NC(=O)[C@@H]1CCCN1C(=O)[C@H](Cc1ccccc1)N(C)C(=O)CNC(=O)[C@@H](C)NC(=O)[C@@H](N)Cc1ccc(O)cc1)C(=O)N[C@@H](Cc1c[nH]c2ccccc12)C(=O)NCc1cc(C(F)(F)F)cc(C(F)(F)F)c1,IC50,Mu-type opioid receptor [2],89.1 nM
